Compound activity deposited in PubChem by SRMLSC.
The sample as a whole holds a higher share of hits than the screen did.
PTEN del growth – PTEN-deleted cell growth suppression; 140,000 compounds, 1.2% hits; viability, % at 10 µM; HCT116 PTEN-null viability, CellTiter-Glo, 60 h; hits give low values; AID 827;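 active means viability at or below a set limit, 4 SD under the median of all tested compounds, cut at about 3.7% in these data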;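 further: PTEN knockout HCT116 line with beta catenin targeted HCT116 as companion control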
bCat KO growth – beta-catenin-lacking colon tumor cell growth suppression | viability, % at 10 µM | AID 818 | 140,000 compounds, 1.5% hits | HCT116 beta-catenin knockout viability, CellTiter-Glo, 60 h; hits give low values;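 active means viability at or under a set limit, the compound median less 4 SD, cut at about 6% in these data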;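 further: 0% = Hyamine 1622 control at 20 µM and 100% = untreated cell control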
HUVEC inhibit – blocks proliferation of human endothelial cells; HUVEC proliferation, CellTiter-Glo luminescence, 72 h; hits give low values; viability, % at 10 µM (by protocol); 86,000 compounds, 1.1% hits; AID 648;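 active means viability at or below 30%; inactive means viability above 30%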;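 further: 100% = median luminescence of DMSO-only cell control wells on each plate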
Fibroblast inh – blocks proliferation of human lung fibroblasts | LL 47 human lung fibroblast viability, ATP luminescence; hits give low values | 85,000 compounds, 1.1% hits | AID 719 | viability, % at 10 µM;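 active means viability at or below 50% in the single dose screen; inactive means viability above 50%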;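 further: compound exposure lasted 72 h before the ATP readout; 100% = median luminescence of untreated cell-only wells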
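Material: Human LL 47 lung fibroblast cells | Input: 1,150 cells/well | Buffer or medium: IMEM plus 15% FBS | Compound dosing: 0.1% DMSO in all compound wells | Times: Overnight cell rest, 72 h compound treatment at 37 °C | Signal: CellTiter-Glo luminescence measuring cellular ATP | Measure: % viability versus median cells-only luminescence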
H69AR inhibit – blocks growth of human H69AR lung tumor cells; viability, % at 10 µM; H69AR lung tumor viability, ATP luminescence, 72 h; hits give low values; 85,000 compounds, 6% hits; AID 598;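 active means viability at or below 40%; inactive means viability above 40%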;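 further: multidrug resistant small cell line overexpressing MRP-1 efflux transporter; 100% = mean luminescence of untreated control wells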
* marks the source's active call; other numbers are inactive results; . = no result given.

SMILES	PTEN del growth	bCat KO growth	HUVEC inhibit	Fibroblast inh	H69AR inhibit
COc1cc(CNc2ccccc2SC)ccc1O	94.6	74.5	88.1	.	26.9*
CCOC(=O)c1cnc2c(C)cccc2c1NCc1ccco1	61.7	65.9	76.6	99.1	75.0
O=C(COC(=O)CN1C(=O)C2CCCCC2C1=O)Nc1cc(S(=O)(=O)N2CCOCC2)ccc1Cl (configuration not stated)	98.5	97.1	.	.	.
Cc1ccc(CNCc2cc3c(C(C)(C)C)nn(-c4ccccc4)c3[nH]c2=O)cc1	4.7	3.7*	67.2	64.7	1.9*
N/C(=N\OC(=O)CCC1CCCC1)c1ccccn1	98.7	97.5	.	.	.
O=C(CCS(=O)(=O)Cc1ccccc1)Nc1nc2c(s1)CCCC2	39.4	41.4	60.4	62.9	22.3*
O=S(=O)(Nc1nc2ccccc2nc1Nc1ccc2c(c1)OCO2)c1ccc(F)cc1	42.8	46.9	.	.	.
O=C(Nc1ccc(OC(F)F)cc1)Nc1cccc(C(F)(F)F)c1	3.1*	2.3*	31.4	38.2*	3.7*
COc1ccc2cc(C(=O)N/N=C/c3sc4ccccc4c3O)ccc2c1	4.3	3.1*	.	.	.
COC(=O)c1cc(Br)c(=O)n(CCc2ccccc2)c1	97.7	89.6	96.8	102.0	90.7
Cc1cc(NC(=O)CN2CCc3ccccc3C2)nc2c1c(=O)oc1ccccc12	.	.	83.7	86.1	27.9*
CCOC(=O)c1c(NC(=O)c2ccc(N3C(=O)[C@@H]4[C@H](C3=O)[C@H]3C=C[C@@H]4C3)cc2)sc2c1CCCC2	89.1	90.1	.	.	.
O=S(=O)(/C=C/c1ccccc1)Oc1ccccc1	.	96.7	77.0	64.4	7.4*
O=c1c(/C=C(\O)c2ccccc2)nc2ccccc2n1-c1ccccc1	77.3	84.8	111.6	103.5	38.8*
Cc1ccc(CN2CCN(Cc3ccccc3C(F)(F)F)CC2)cc1	84.1	84.7	.	.	.
CCCC(=O)OCCNc1cc(Sc2nccn2C)c2nonc2c1[N+](=O)[O-]	1.7*	1.9*	.	.	.
Cc1cc2cc(CN(Cc3ccco3)C(=O)C3CCCCC3)c(=O)[nH]c2cc1C	81.9	85.8	88.0	78.4	15.8*
Cc1onc(-c2ccccc2Cl)c1C(=O)N1CCCc2ccccc21	69.9	58.6	90.1	90.6	23.2*
Cc1nc2c3cc(Cl)ccc3n(CCN3CCCCC3)c2s1	25.3	21.0	46.5	49.0*	26.0*
CCc1ccc(/C=c2\s/c(=C\C(=O)C(C)(C)C)[nH]c2=O)cc1	42.8	46.1	47.3	83.7	14.1*
O=C(O)CCC(=O)c1ccc2c(c1)OCCO2	82.1	96.8	97.4	95.0	103.2
Cc1cccc(Nc2nnc(SCC(=O)NC(=O)Nc3ccc4c(c3)OCCO4)s2)c1	0.8*	0.6*	.	.	.
CN(C)c1ccnc(N(Cc2ccccc2)Cc2ccccc2)c1C#N	85.1	73.7	90.3	96.6	96.5
CCCC(=O)Nc1ccc(C)c(O)c1	1.0*	1.0*	.	.	.
O=C(NCc1ccc(F)cc1)c1cnn2ccccc12	96.6	98.7	113.0	108.1	102.2
SMILES	PTEN del growth	bCat KO growth	HUVEC inhibit	Fibroblast inh	H69AR inhibit
Cc1cc(C)c2nc(-c3ccccn3)cc(C(=O)Nc3cc(C)on3)c2c1	47.9	53.5	50.4	80.9	34.1*
N#Cc1ccccc1S(=O)(=O)N1CCN(c2ccc(S(=O)(=O)N3CCOCC3)cn2)CC1	87.1	82.2	103.0	96.2	81.9
CN1CC(=O)NC1=NC(=O)c1ccc(Cl)c(S(=O)(=O)N2CCCCCC2)c1	63.7	76.2	88.9	83.8	11.5*
COc1cc(CCC(=O)Nc2ccc(Br)c(C(F)(F)F)c2)cc(OC)c1OC	43.8	55.9	.	.	.
COC(=O)C(Cc1ccc(OC(=O)c2ccc(C)cc2)cc1)N1Cc2ccccc2C1=O (configuration not stated)	51.7	54.7	.	.	.
CCc1ccc2[nH]c(=O)c(CN(CCCN3CCOCC3)C(=O)Nc3ccc(Cl)cc3)cc2c1	21.2	20.9	27.9*	76.9	26.6*
CCOC(=O)c1ccc2ncc(C(=O)OCC)c(NCc3ccco3)c2c1	76.5	74.0	65.2	105.1	36.2*
COc1ccc(-n2nnnc2-c2cccc(OC)c2)cc1	19.4	18.9	49.3	58.1	25.7*
Cc1ccc(-c2nnc(N3CCN(c4ccccn4)CC3)c3ccccc23)cc1	4.8	3.5*	53.2	82.6	47.2
Cc1cc(C)c(S(=O)(=O)/N=C2/C=C(Sc3ncn[nH]3)C(=O)c3ccccc32)cc1C	4.7	3.1*	.	.	.
O=C(CSc1ncnc2sc3c(c12)CCCCC3)NCc1ccco1	27.3	27.1	58.9	71.5	27.4*
COC(=O)C1=C(O)/C(=C\c2ccc(CNC(=O)C(=O)Nc3ccc(C)c(C)c3)o2)N=C1C	95.6	84.5	19.0*	89.2	39.9*
COc1ccc([N+](=O)[O-])cc1NC(=S)NC(NC(=O)Cc1ccc(OC)c(OC)c1)C(Cl)(Cl)Cl (configuration not stated)	4.0	4.9*	.	.	.
CC1=CC(C)(C)N(C(=O)c2ccccc2)c2ccc(C)cc21	87.9	81.3	102.7	95.6	86.4
O=[N+]([O-])c1ccc(O)c(N=Cc2sc3ccccc3c2O)c1	3.7*	1.9*	.	.	.
COC(=O)/C=C/S(=O)(=O)c1ccc(NC(C)=O)cc1	86.2	96.7	79.6	.	1.0*
Cc1ccc(S(=O)(=O)Nc2ccc(NC(=O)Nc3cccc(C(F)(F)F)c3)cc2)cc1	1.6*	1.2*	.	.	.
Cc1cccc(N(Cc2cc3ccccc3[nH]c2=O)S(=O)(=O)c2ccccc2)c1	86.5	80.5	.	.	.
COCCNC(=S)N1CCc2cc(OC)c(OC)cc2C1COc1ccc(C(C)C)cc1 (configuration not stated)	67.3	73.9	.	.	.
O=C1c2ccccc2C(=O)C12OC2c1ccc(Cl)cc1Cl (configuration not stated)	1.7*	2.6*	.	.	.
COc1ccc(C(=O)N/N=C/c2cccc3cccnc23)cc1	5.6	4.9*	.	.	.
Cc1oc2c(c1C(=O)N1CCC(C)CC1)C(=O)c1ccccc1C2=O	1.5*	1.6*	.	.	.
CCOC(=O)C1=C(C)n2c(s/c(=C/c3cccc([N+](=O)[O-])c3)c2=O)=NC1c1ccc(O)c(OC)c1 (configuration not stated)	6.7	1.9*	7.4*	16.9*	3.2*
